Experimental data taken from ChEMBL document CHEMBL5724801, “EUbOPEN Chemogenomics Library - Multiplex” (2024).
Where “and” joins values, the source holds several entries; their conditions need not be identical. Identical values can stand only once.

Tested on: U2OS
Experiment: Multiplex assay against U2OS
Format: toxicity, cell-based
Conditions: human
Outline: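 Per cents of healthy-nucleus cells form the tubulin, mitochondrial-mass and membrane-permeability phenotype values. Live cells were stained at seeding with Hoechst33342, BioTracker Green Microtubule Cytoskeleton Dye, MitoTracker Red and Annexin V Alexa Fluor 680. After compound addition they were imaged on a CQ1 microscope at 37°C and 5% CO2, and CellPathfinder machine-learning gating split them into Hoechst high-intensity objects or normal cells, normal cells into healthy, pyknosed or fragmented nuclei, and pyknosed cells into mitotic or apoptotic.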

[1] = 12 h, 1 µM, compound concentration 1 uM
[2] = 12 h, 10 µM, compound concentration 10 uM
[3] = 24 h, 1 µM, compound concentration 1 uM
[4] = 24 h, 10 µM, compound concentration 10 uM
[5] = 48 h, 1 µM, compound concentration 1 uM
[6] = 48 h, 10 µM, compound concentration 10 uM

In the case of `CCC(=N\O)/C(C)=C/c1ccc(F)cc1` [A-079], the “Population Apoptotic (%)” value [1] is reported as 48.57% and 40.91%, the “Population Fragmented Nuclei (%)” value [1] is reported as 1.07% and 0% and the “Population Healthy Nuclei (%)” value [1] is reported as 91.47% and 83.94%. For the same compound, the “Population Hoechst High Intensity Objects (%)” value [1] was 0%, the “Population Membrane Permeable-Phenotype (%)” value [1] was 0.47% and 1.74% and the “Population Mitochondria Different-Phenotype (%)” value [1] was 0% and 11.3%. The “Population Mitotic Cells (%)” value [1] was 51.43% and 59.09%, the “Population Normal (%)” value [1] was 100% and the “Population Pyknosed Nuclei (%)” value [1] was 7.46% and 16.06%. For the same compound, the “Population Tubulin-Different-Phenotype (%)” value [1] was 0.47% and 1.74%, the “Population Apoptotic (%)” value [2] was 36.67% and 36.84% and the “Population Fragmented Nuclei (%)” value [2] was 3.39% and 2.96%. The “Population Healthy Nuclei (%)” value [2] was 88.14% and 82.96%, the “Population Hoechst High Intensity Objects (%)” value [2] was 0% and the “Population Membrane Permeable-Phenotype (%)” value [2] was 1.6% and 0.89%. The “Population Mitochondria Different-Phenotype (%)” value [2] was 0% and 4.46%, the “Population Mitotic Cells (%)” value [2] was 63.33% and 63.16% and the “Population Normal (%)” value [2] was 100%. The “Population Pyknosed Nuclei (%)” value [2] was 8.47% and 14.07%, the “Population Tubulin-Different-Phenotype (%)” value [2] was 0.64% and 0.89% and the “Total Cell Count” value [2] was 354 and 135. For the same compound, the “Population Apoptotic (%)” value [3] was 36.36% and 42.86%, the “Population Fragmented Nuclei (%)” value [3] was 0.47% and 0.53% and the “Population Healthy Nuclei (%)” value [3] was 90.89% and 88.24%. The “Population Hoechst High Intensity Objects (%)” value [3] was 0%, the “Population Membrane Permeable-Phenotype (%)” value [3] was 0.86% and 1.82% and the “Population Mitochondria Different-Phenotype (%)” value [3] was 0% and 3.03%. For the same compound, the “Population Mitotic Cells (%)” value [3] was 63.64% and 57.14%, the “Population Normal (%)” value [3] was 100% and the “Population Pyknosed Nuclei (%)” value [3] was 8.63% and 11.23%. The “Population Tubulin-Different-Phenotype (%)” value [3] was 0.17% and 0.61%, the “Population Apoptotic (%)” value [4] was 43.18% and 38.1% and the “Population Fragmented Nuclei (%)” value [4] was 2.04% and 1.9%. The “Population Healthy Nuclei (%)” value [4] was 88.96% and 84.81%, the “Population Hoechst High Intensity Objects (%)” value [4] was 0% and the “Population Membrane Permeable-Phenotype (%)” value [4] was 0.46% and 2.99%. The “Population Mitochondria Different-Phenotype (%)” value [4] was 0% and 8.21%, the “Population Mitotic Cells (%)” value [4] was 56.82% and 61.9% and the “Population Normal (%)” value [4] was 100%. The “Population Pyknosed Nuclei (%)” value [4] was 9% and 13.29%, the “Population Tubulin-Different-Phenotype (%)” value [4] was 0.23% and 0.75% and the “Population Apoptotic (%)” value [5] was 43.75% and 67.74%. For the same compound, the “Population Fragmented Nuclei (%)” value [5] was 3.57% and 1.19%, the “Population Healthy Nuclei (%)” value [5] was 86.9% and 89.55% and the “Population Hoechst High Intensity Objects (%)” value [5] was 0%. For the same compound, the “Population Membrane Permeable-Phenotype (%)” value [5] was 0.29% and 1.67%, the “Population Mitochondria Different-Phenotype (%)” value [5] was 0.1% and 3% and the “Population Mitotic Cells (%)” value [5] was 56.25% and 32.26%. The “Population Normal (%)” value [5] was 100%, the “Population Pyknosed Nuclei (%)” value [5] was 9.52% and 9.25% and the “Population Tubulin-Different-Phenotype (%)” value [5] was 0.2% and 1%. The “Population Apoptotic (%)” value [6] was 34.57% and 41.18%, the “Population Fragmented Nuclei (%)” value [6] was 3.23% and 2.2% and the “Population Healthy Nuclei (%)” value [6] was 88.86% and 85.35%. For the same compound, the “Population Hoechst High Intensity Objects (%)” value [6] was 0%, the “Population Membrane Permeable-Phenotype (%)” value [6] was 0.55% and 1.72% and the “Population Mitochondria Different-Phenotype (%)” value [6] was 0.11% and 5.58%. The “Population Mitotic Cells (%)” value [6] was 65.43% and 58.82%, the “Population Normal (%)” value [6] was 100% and the “Population Pyknosed Nuclei (%)” value [6] was 7.92% and 12.45%. The “Population Tubulin-Different-Phenotype (%)” value [6] was 0.33% and 0%.
